Experimental data collected from several papers.
Each line is one published result; the experiments were not run side by side. pIC50: −log10 of the molar value.
CYP2C19: Cytochrome P450 2C19 (CYP2C19, Homo sapiens, UniProt P33261)

SMILES	tested on	test	test system	conditions	endpoint	value
CSc1ccccc1C(=O)NCCn1cc(C(=O)NCc2cccc(C)n2)c(=O)c2cc3c(cc21)OC(F)(F)O3	CYP2C19	enzyme activity, inhibitor	human, liver microsomes	20 min, without NADPH, with preincubation	pIC50	< 4.00
C[C@H]1Oc2cc(cnc2N)-c2c(nn(C)c2C#N)CN(C)C(=O)c2ccc(F)cc21	–	–	male Sprague-Dawley rat, plasma	oral, 5 mg/kg, single dose	Tmax	1.5 h
CCC(CC)COC(=O)[C@H](C)N[P@](=O)(OC[C@H]1O[C@@](C#N)(c2ccc3c(N)ncnn23)[C@H](O)[C@@H]1O)Oc1ccccc1	A549	cell growth or viability, resazurin	–	72 h	CC50	25 µM
O=C(CCCCCCC(=O)Nc1ccccc1)NO	CYP2C19	enzyme activity, inhibitor, fluorescence	–	–	pIC50	5.49
C=CCn1c(=O)c2cnc(Nc3ccc(N4CCN(C)CC4)cc3)nc2n1-c1ccc2c(n1)[C@@](O)(CC)CC2	–	–	dog, plasma	intravenous, 3 mg/kg	clearance	46 mL/min/kg
CSc1ccccc1C(=O)NCCn1cc(C(=O)NCc2cccc(C)n2)c(=O)c2cc3c(cc21)OCO3	CYP2C19	enzyme activity, inhibitor	human, liver microsomes	20 min, without NADPH, with preincubation	pIC50	< 4.00
OB(O)c1csc2ccccc12	HFF-1	cell growth or viability, resazurin	–	50 µM, 24 h	viability	> 75%
O=c1[nH]cc(F)c(=O)[nH]1	A549	cell growth or viability, CCK-8	–	50 µM	viability	27.3%
NCc1ccc(-c2nn(Cc3ccncc3)c3ccccc23)o1	–	–	male CD-1 mouse, plasma	intravenous, 5 mg/kg	C0	1360 ng/mL
CN(C)C(=O)c1cc2cnc(Nc3ccc(-c4ccc5c(=O)cc(N6CCOCC6)oc5c4)cc3)nc2n1C1CCCC1.Cl	–	–	BALB/c mouse, plasma	intravenous, 2 mg/kg	CL/F	11.7 mL/min/kg
[N-]=[N+]=N[C@]1(CO)O[C@@H](n2ccc(N)nc2=O)[C@@H](F)[C@@H]1O	A549	cell growth or viability, ATP luminescence	–	72 h	CC50	> 50 µM
CN(CCOc1ccc(CC2SC(=O)NC2=O)cc1)c1ccccn1 (stereo not drawn)	A549	cell growth or viability, resazurin	–	72 h	CC50	100 µM
